Assay results from ChEMBL document CHEMBL4411301, “Design, Biological Evaluation, and Molecular Modeling of Tetrahydroisoquinoline Derivatives: Discovery of A Potent P-Glycoprotein Ligand Overcoming Multidrug Resistance in Cancer Stem Cells” (J Med Chem, 2019).
Activity calls are given as the source filed them. No cut-off for these calls is given here.

How the values were obtained:
[1] = molecular target: T1, ATP-dependent translocase ABCB1 (Homo sapiens, UniProt P08183); assay: Inhibition of MDR1 (unknown origin) expressed in MDCK cells assessed as increase in calcein-AM accumulation after 30 mins by calcein-AM dye based fluorescence assay; format: cell-based
How it was run: (§1)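 MDCK-MDR1 or MDCK-MRP1 cells seeded at 30,000/well and grown to confluence overnight. Compound (0.1–100 µM final, in medium) incubated 30 min at 37 °C, then calcein-AM added (2.5 µM final) for 30 min. Cells washed with ice-cold PBS and read at ex 485/em 535 nm. EC50 fitted from % fluorescence increase over untreated vs log dose. Mean ± SEM, three experiments in triplicate.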

[2] = molecular target: Multidrug resistance-associated protein 1 (Homo sapiens, UniProt P33527); assay: Inhibition of MRP1 (unknown origin) expressed in MDCK cells assessed as increase in calcein-AM accumulation incubated for 30 mins by calcein-AM dye based fluorescence assay; format: cell-based; how it was run: as §1
[3] = molecular target: T2, Broad substrate specificity ATP-binding cassette transporter ABCG2 (Homo sapiens, UniProt Q9UNQ0); assay: Inhibition of BCRP (unknown origin) expressed in MDCK cells assessed as reduction in Hoechst 33342 efflux preincubated for 30 mins followed by Hoechst 3334 addition measured after 30 mins by fluorescence assay; format: cell-based
T2 sequence (Q9UNQ0 whole entry): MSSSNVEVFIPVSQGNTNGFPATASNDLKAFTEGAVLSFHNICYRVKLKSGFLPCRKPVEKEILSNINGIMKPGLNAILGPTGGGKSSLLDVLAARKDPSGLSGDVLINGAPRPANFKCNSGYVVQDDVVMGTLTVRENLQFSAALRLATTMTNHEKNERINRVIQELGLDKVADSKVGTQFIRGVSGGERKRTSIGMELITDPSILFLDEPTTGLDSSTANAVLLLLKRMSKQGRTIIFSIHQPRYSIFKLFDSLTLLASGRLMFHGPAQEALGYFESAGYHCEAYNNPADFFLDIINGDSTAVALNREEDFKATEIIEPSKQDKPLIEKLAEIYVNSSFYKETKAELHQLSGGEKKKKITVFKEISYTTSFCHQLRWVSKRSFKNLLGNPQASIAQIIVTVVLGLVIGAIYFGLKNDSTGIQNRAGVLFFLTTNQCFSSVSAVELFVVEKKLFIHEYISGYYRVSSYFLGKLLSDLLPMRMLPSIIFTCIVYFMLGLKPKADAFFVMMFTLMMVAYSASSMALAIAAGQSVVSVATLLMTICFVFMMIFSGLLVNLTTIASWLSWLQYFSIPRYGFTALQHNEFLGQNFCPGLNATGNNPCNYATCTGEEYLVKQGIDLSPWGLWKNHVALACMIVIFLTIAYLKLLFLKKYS
How it was run: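 MDCK-BCRP monolayers (30,000 cells/well, confluent overnight) preincubated 30 min at 37 °C with compound (0.1–100 µM final). Hoechst 33342 then added (8 µM final) for 30 min. Cells fixed 20 min in 4% PFA, washed with ice-cold PBS and read at ex 340/em 485 nm. EC50 fitted from % fluorescence increase over basal vs log dose. Mean ± SEM, three experiments in triplicate.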

[4] = molecular target: MDR1 (ABCB1, P-glycoprotein) (Homo sapiens, UniProt P08183); assay: Activity at MDR1 in human Caco2 cells assessed as efflux ratio of apparent permeability from basolateral to apical side over apical to basolateral side; format: cell-based; settings: Caco-2
How it was run: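 Caco-2 cells grown 21 days on filter inserts, then washed with HBSS and equilibrated 30 min at 37 °C. Compound at 100 µM added to the donor side and incubated 120 min at 37 °C. Papp in nm/s calculated as (VA/Area) × ([drug]acceptor/[drug]initial)/time, membrane area 0.11 cm2. BA/AB ratio from two independent experiments.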

[5] = molecular target: T1, ATP-dependent translocase ABCB1; assay: Inhibition of MDR1 (unknown origin) expressed in MDCK1 cells assessed as potentiation of doxorubicin-induced decrease in cell proliferation at 1 uM administered alone on day 2 followed by drug addition day 3 along with doxorubicin addition by MTT assay; format: cell-based
How it was run: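 MDCK-MDR1 cells, 10000/well. On day 2, compound alone at 10 nM, 100 nM or 1 µM. On day 3, medium replaced with compound alone or with 10 µM doxorubicin; 48 h assay. MTT 0.5 mg/mL for 3–4 h at 37 °C, formazan dissolved in DMSO/EtOH 1:1, absorbance read at 570/630 nm. Solvent 1% v/v DMSO. Mean ± SEM, two experiments in triplicate; one-way ANOVA.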

[6] = molecular target: T1, ATP-dependent translocase ABCB1; assay: Inhibition of MDR1 in human primary glioblastoma stem cells assessed as increase in intracellular doxorubicin accumulation at 10 to 10000 nM after 3 hrs by spectrofluorimetric analysis; format: cell-based
How it was run: (§2)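 Differentiated or stem cells from primary glioblastoma or mesothelioma of 3 patients (stem cells used within passage 6). Incubated 3 h with 5 µM doxorubicin, alone or with compound (DMSO 1% v/v). Washed, lysed in ethanol/0.3 N HCl, doxorubicin fluorescence read at ex 475/em 553 nm and expressed as nmol/mg cell protein via calibration curve. Duplicates, n=3, mean ± SEM.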

[7] = molecular target: T1, ATP-dependent translocase ABCB1; assay: Inhibition of MDR1 in human primary mesothelioma stem cells assessed as increase in intracellular doxorubicin accumulation at 10 to 10000 nM after 3 hrs by spectrofluorimetric analysis; format: cell-based; how it was run: as §2
[8] = organism: Homo sapiens; assay: Induction of intracellular doxorubicin accumulation in human differentiated primary glioblastoma cells at 10 to 10000 nM after 3 hrs by spectrofluorimetric analysis; format: functional, cell-based; how it was run: as §2
[9] = organism: Homo sapiens; assay: Induction of intracellular doxorubicin accumulation in human differentiated primary mesothelioma stem cells at 10 to 10000 nM after 3 hrs by spectrofluorimetric analysis; format: functional, cell-based; how it was run: as §2
[10] = molecular target: T1, ATP-dependent translocase ABCB1; assay: Inhibition of MDR1 in human primary glioblastoma stem cells assessed as increase in doxorubicin-induced reduction in cell viability at 10 nM after 72 hrs by ATPlite luminescence assay; settings: 0.01 µM
How it was run: (§3)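 Primary glioblastoma or mesothelioma differentiated and stem cells incubated 72 h with medium, 5 µM doxorubicin, 10 nM compound or 1 µM elacridar, alone or combined (DMSO 1% v/v). Viability by ATPlite luminescence as % of untreated RLU. Quadruplicates, n=3, mean ± SEM, one-way ANOVA.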

[11] = organism: Homo sapiens; assay: Potentiation of doxorubicin-induced cytotoxicity in human differentiated primary glioblastoma cells assessed as increase in doxorubicin-induced reduction in cell viability at 10 nM after 72 hrs by ATPlite luminescence assay; format: functional, cell-based; how it was run: as §3
[12] = molecular target: T1, ATP-dependent translocase ABCB1; assay: Inhibition of MDR1 in human primary mesothelioma stem cells assessed as increase in doxorubicin-induced reduction in cell viability at 10 nM after 72 hrs by ATPlite luminescence assay; settings: 0.01 µM; how it was run: as §3
[13] = organism: Homo sapiens; assay: Potentiation of doxorubicin-induced cytotoxicity in human differentiated primary mesothelioma cells assessed as increase in doxorubicin-induced reduction in cell viability at 10 nM after 72 hrs by ATPlite luminescence assay; format: functional, cell-based; how it was run: as §3
[14] = organism: Homo sapiens; assay: Induction of doxorubicin accumulation in P-gp knocked out human primary glioblastoma stem cells co-expressing CRISPR-Cas at 10 nM after 3 hrs by spectrofluorimetric analysis; format: functional
How it was run: (§4)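 Patient-derived glioblastoma (line 4, patient #2) or mesothelioma (line 5, patient #1) stem cells, untreated, scrambled CRISPR-Cas or P-gp CRISPR-Cas knockout. Incubated 3 h with 5 µM doxorubicin. Cells lysed in ethanol/0.3 N HCl and doxorubicin read fluorimetrically at ex 475/em 553 nm, converted to nmol/mg protein by calibration. Duplicates, n=3, mean ± SEM, one-way ANOVA.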

[15] = organism: Homo sapiens; assay: Induction of doxorubicin accumulation in P-gp knocked out human primary mesothelioma stem cells co-expressing CRISPR-Cas at 10 nM after 3 hrs by spectrofluorimetric analysis; format: functional; how it was run: as §4
[16] = Cytotoxicity against human GSC at 10 nM after 24 hrs by LDH release assay; settings: 0.01 µM
[17] = Cytotoxicity against human MSC at 10 nM after 24 hrs by LDH release assay; settings: 0.01 µM
[18] = molecular target: T1, ATP-dependent translocase ABCB1; assay: Inhibition of MDR1 in human GSC assessed as increase in doxorubicin-induced cell toxicity at 10 nM after 24 hrs by LDH release assay; settings: 0.01 µM
[19] = molecular target: T1, ATP-dependent translocase ABCB1; assay: Inhibition of MDR1 in human MSC assessed as increase in doxorubicin-induced cell toxicity at 10 nM after 24 hrs by LDH release assay; settings: 0.01 µM
[20] = molecular target: T1, ATP-dependent translocase ABCB1; assay: Inhibition of MDR1 in human primary glioblastoma stem cells assessed as increase in doxorubicin-induced reduction in cell viability at 10 nM after 24 hrs by LDH release assay; settings: 0.01 µM
[21] = organism: Homo sapiens; assay: Potentiation of doxorubicin-induced cytotoxicity in human differentiated primary glioblastoma cells assessed as increase in doxorubicin-induced reduction in cell viability at 10 nM after 24 hrs by LDH release assay; format: functional, cell-based
[22] = molecular target: T1, ATP-dependent translocase ABCB1; assay: Inhibition of MDR1 in human primary mesothelioma stem cells assessed as increase in doxorubicin-induced reduction in cell viability at 10 nM after 24 hrs by LDH release assay; settings: 0.01 µM
[23] = organism: Homo sapiens; assay: Potentiation of doxorubicin-induced cytotoxicity in human differentiated primary mesothelioma cells assessed as increase in doxorubicin-induced reduction in cell viability at 10 nM after 24 hrs by LDH release assay; format: functional, cell-based

Multidrug resistance-associated protein 1, sequence (P33527 whole entry): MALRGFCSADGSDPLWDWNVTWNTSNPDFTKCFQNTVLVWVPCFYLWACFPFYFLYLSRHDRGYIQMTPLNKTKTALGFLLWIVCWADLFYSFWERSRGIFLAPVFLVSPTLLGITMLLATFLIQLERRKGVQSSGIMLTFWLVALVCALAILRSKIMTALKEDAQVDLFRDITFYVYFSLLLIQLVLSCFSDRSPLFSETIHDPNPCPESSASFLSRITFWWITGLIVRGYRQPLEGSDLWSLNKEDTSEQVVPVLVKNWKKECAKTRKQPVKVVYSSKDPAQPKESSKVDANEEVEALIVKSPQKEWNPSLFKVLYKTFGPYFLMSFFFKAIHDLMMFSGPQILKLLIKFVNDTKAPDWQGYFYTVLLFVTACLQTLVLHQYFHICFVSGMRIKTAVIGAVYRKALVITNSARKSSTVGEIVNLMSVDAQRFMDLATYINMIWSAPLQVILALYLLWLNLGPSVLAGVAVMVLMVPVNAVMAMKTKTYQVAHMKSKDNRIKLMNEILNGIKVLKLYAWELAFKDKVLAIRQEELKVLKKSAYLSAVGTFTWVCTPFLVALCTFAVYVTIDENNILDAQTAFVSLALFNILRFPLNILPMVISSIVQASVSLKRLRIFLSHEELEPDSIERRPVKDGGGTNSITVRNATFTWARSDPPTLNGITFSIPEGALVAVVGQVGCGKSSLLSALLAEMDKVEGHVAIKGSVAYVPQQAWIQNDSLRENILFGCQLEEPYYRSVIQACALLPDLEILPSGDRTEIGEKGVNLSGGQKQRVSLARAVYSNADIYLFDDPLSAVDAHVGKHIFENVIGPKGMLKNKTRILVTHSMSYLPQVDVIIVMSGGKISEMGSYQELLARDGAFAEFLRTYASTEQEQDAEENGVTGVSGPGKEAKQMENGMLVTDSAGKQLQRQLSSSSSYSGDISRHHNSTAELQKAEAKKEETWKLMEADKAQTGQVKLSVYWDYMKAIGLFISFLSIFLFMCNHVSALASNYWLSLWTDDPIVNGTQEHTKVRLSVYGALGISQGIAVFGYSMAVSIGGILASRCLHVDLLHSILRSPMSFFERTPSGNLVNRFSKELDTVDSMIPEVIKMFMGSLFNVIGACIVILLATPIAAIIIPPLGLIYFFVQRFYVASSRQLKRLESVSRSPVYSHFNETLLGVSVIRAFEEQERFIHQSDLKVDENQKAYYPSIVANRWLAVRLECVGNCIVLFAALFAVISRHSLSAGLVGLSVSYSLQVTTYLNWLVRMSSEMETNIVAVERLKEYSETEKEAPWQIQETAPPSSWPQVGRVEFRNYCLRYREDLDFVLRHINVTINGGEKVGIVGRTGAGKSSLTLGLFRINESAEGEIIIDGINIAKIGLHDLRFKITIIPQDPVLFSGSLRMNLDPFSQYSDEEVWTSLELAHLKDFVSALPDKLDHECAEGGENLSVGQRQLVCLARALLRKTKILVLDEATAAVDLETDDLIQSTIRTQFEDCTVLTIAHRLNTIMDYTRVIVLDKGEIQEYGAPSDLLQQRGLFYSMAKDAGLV
T1 sequence (P08183 whole entry): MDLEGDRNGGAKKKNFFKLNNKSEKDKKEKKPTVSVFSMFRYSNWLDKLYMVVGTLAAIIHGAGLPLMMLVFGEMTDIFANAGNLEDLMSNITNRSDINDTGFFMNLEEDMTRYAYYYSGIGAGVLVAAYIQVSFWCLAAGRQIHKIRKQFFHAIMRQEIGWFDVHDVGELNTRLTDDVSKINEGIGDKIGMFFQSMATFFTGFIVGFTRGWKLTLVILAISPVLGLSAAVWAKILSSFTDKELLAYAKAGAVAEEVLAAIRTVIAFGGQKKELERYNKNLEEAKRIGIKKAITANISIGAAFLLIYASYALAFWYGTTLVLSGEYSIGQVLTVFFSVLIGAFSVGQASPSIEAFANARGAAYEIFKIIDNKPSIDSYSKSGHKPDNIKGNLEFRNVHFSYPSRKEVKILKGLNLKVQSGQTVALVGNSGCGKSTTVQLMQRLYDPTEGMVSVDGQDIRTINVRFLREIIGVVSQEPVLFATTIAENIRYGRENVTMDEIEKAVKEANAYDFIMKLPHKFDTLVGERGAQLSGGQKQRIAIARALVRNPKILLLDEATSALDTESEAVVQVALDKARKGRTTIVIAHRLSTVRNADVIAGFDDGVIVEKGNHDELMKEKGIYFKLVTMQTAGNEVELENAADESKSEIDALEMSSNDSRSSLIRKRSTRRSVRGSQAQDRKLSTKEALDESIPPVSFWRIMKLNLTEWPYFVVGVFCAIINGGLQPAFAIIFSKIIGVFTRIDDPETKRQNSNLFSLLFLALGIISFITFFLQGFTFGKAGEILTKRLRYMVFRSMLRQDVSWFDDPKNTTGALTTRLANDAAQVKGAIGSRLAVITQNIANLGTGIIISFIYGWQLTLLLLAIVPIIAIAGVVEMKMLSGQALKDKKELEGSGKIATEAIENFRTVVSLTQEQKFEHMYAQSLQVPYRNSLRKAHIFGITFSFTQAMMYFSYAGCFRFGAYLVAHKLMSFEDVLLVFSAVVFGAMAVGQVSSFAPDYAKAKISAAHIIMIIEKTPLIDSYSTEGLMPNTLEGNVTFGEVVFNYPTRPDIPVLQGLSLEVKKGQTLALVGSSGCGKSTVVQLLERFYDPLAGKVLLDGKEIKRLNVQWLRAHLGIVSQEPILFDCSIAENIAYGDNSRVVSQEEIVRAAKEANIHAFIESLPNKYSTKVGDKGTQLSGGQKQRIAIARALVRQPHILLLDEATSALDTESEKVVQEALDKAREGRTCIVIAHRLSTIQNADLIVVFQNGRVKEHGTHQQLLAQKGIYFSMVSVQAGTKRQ
MDR1 (ABCB1, P-glycoprotein), sequence (P08183 whole entry): as above

SMILES | EC50 ([1]; read-out: EC50) [µM] | EC50 [2] | efflux ratio [4] | EC50 ([3]; mdck) | also measured
COc1cc2c(cc1OC)CN(Cc1ccc(-c3ccc4c(c3)C(=O)C(=O)N4)cc1)CC2 | 21.4 | Not Active | 8.1 | Not Active | 
COc1cc2c(cc1OC)CN(Cc1ccc(-c3ccc4c(c3)CC(=O)N4)cc1)CC2 | 1.47 | Not Active | 3.6 | Not Active | 
COc1cc2c(cc1OC)CN(Cc1ccc(-c3ccc(N(S(=O)(=O)c4ccccc4)S(=O)(=O)c4ccccc4)cc3)cc1)CC2 | 0.0153 | Not Active | > 20 | Not Active | inhibition (INH) [5]: Active; inhibition (INH) [6]: Active; inhibition (INH) [7]: Active; Activity [8]: inactive; Activity [9]: inactive; inhibition (INH) [10]: Active; Activity [11]: inactive; inhibition (INH) [12]: Active; Activity [13]: inactive; Activity [14]: inactive; Activity [15]: inactive; Activity [16]: Non-Toxic; Activity [17]: Non-Toxic; inhibition (INH) [18]: Active; inhibition (INH) [19]: Active; inhibition (INH) [20]: Active; Activity [21]: inactive; inhibition (INH) [22]: Active; Activity [23]: inactive
COc1cc2c(cc1OC)CN(Cc1ccc(-c3ccc4c(c3)C(N3CCc5cc(OC)c(OC)cc5C3)C(=O)N4)cc1)CC2 (configuration not stated) | 1.2 | Not Active | 8.5 |  | EC50 ([3]; read-out: EC50): 1.8 µM
COc1cc2c(cc1OC)CN(Cc1ccc(-c3ccc4[nH]ncc4c3)cc1)CC2 | 0.9 | Not Active | 12 | Not Active | 
COc1cc2c(cc1OC)CN(Cc1ccc(-c3ccc4[nH]cnc4c3)cc1)CC2 | 6.93 | Not Active | 9.2 | Not Active | 
COc1cc2c(cc1OC)CN(Cc1ccc(-c3ccc4[nH]c(=O)[nH]c4c3)cc1)CC2 | 29.5 | Not Active | 15 | Not Active | 
COc1cc2c(cc1OC)CN(Cc1ccc(-c3ccc4c(ccn4S(=O)(=O)c4ccccc4)c3)cc1)CC2 | 19.2 | Not Active | 4.2 | Not Active | 

The next lines start with results.

EC50 ([1]; read-out: EC50) [µM] | EC50 [2] | efflux ratio [4] | EC50 ([3]; mdck) | SMILES | also measured
0.32 | Not Active | 12.8 |  | CCCCNC(=O)Nc1ccc(-c2ccc(CN3CCc4cc(OC)c(OC)cc4C3)cc2)cc1 | EC50 ([3]; read-out: EC50): 46 µM
1.1 | Not Active | 17.6 | Not Active | CCCNC(=O)Nc1ccc(-c2ccc(CN3CCc4cc(OC)c(OC)cc4C3)cc2)cc1 | 
0.98 | Not Active | > 20 | Not Active | COc1cc2c(cc1OC)CN(Cc1ccc(-c3ccc(NC(=O)Nc4ccccc4)cc3)cc1)CC2 | 
3.1 | Not Active | 12.8 | Not Active | CNC(=O)Nc1ccc(-c2ccc(CN3CCc4cc(OC)c(OC)cc4C3)cc2)cc1 | 
 | Not Active | 19.9 | Not Active | COc1cc2c(cc1OC)CN(Cc1ccc(-c3ccc(NC(=O)c4ccccc4)cc3)cc1)CC2 | EC50 ([1]; mdck): Not Active
0.87 | Not Active | 15 | Not Active | COc1cc2c(cc1OC)CN(Cc1ccc(-c3ccc(NS(=O)(=O)c4ccccc4)cc3)cc1)CC2 | 
21.2 | Not Active | 1.9 | Not Active | COc1cc2c(cc1OC)CN(Cc1ccc(-c3ccc4[nH]ccc4c3)cc1)CC2 | 
1.52 | Not Active | 13.6 | Not Active | COc1cc2c(cc1OC)CN(Cc1ccc(-c3ccc(NC(C)=O)cc3)cc1)CC2 | 
 |  | 1.3 |  | COc1cc2c(cc1OC)CN(Cc1ccc(-c3ccc(O)cc3)cc1)CC2 | 
1.7 | Not Active | 9.3 | Not Active | CCNC(=O)Nc1ccc(-c2ccc(CN3CCc4cc(OC)c(OC)cc4C3)cc2)cc1 | 
5.2 | Not Active | 5 | Not Active | COc1cc2c(cc1OC)CN(Cc1ccc(-c3ccc(NS(C)(=O)=O)cc3)cc1)CC2 | 
